In ChEMBL document CHEMBL4513216, “Probing the Open Global Health Chemical Diversity Library for Multistage-Active Starting Points for Next-Generation Antimalarials” (ACS Infect Dis, 2020) one finds cytotoxicity data, which are given here for 94 compounds.

The series in a line: Toxicity liver stage against HepG2, at 10uM. The series is classed as cell-based. Details: test concentration 10 uM, cell line HepG2-A16-CD81EGFP. Particulars: human, HepG2-A16-CD81EGFP cells; read-out: INHIBITION
In outline: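 Uninfected HepG2-A16-CD81EGFP cells, 3 × 10^3 per well, 1536-well, plated on prespotted compound at 10 μM final, parasite-free screening media added to match infected plates; puromycin 10 μM positive, DMSO 0.5% negative; run in parallel with 48 h PbLuc assay at 37 °C, 5% CO2; viability by CellTiter-Glo luminescence, normalized to controls.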
As to `Cc1ncc(CN(C)Cc2nc3cc(Cl)ccc3n2C)s1`, the cytotoxicity at 10 µM is -42.9%. Consider `CCCc1nc2c(c(C)c(C)n2Cc2cccnc2)c(N)c1CC`, for which the cytotoxicity at 10 µM amounted to 15%. With `Cc1ccnc(SCC(=O)Nc2csc3nc(=O)c(C)nn23)n1` the figure was 12.2%.

As for `CCC(C)NC(=O)c1snnc1-c1ccc(OC)cc1` (centres undefined), the cytotoxicity at 10 µM came to 6.93%. Take `Cn1ccc2c(NC(=O)Cn3ncc4c(c3=O)CCCC4)cccc21`: the cytotoxicity at 10 µM turned out to be 2.33%.

As for `CC(C)C1SCC(=O)Nc2c1c(O)nn2C1CCCCC1` (centres undefined), the cytotoxicity at 10 µM came to 2.42%. With `O=C(C1=COCCO1)N1CC(Oc2nc3c(Cl)cccc3s2)C1` the figure was 38.2%; with `O=C(NCc1ccccc1)N1CCC(Oc2ncccc2Br)CC1`, 18.3%. On to `Cc1csc(C(=O)N2CC(S(=O)(=O)C3CCCCC3)C2)c1`, for which the cytotoxicity at 10 µM is -2.83%.

For the compound `O=C(c1cnccn1)N1C[C@@H](c2ccccc2)[C@@]2(CCNC2=O)C1`, the cytotoxicity at 10 µM is -1.59%. Consider `COc1cc(N2CC[C@@H]3O[C@@H](c4ccncn4)C[C@H]3C2)ncn1`, for which the cytotoxicity at 10 µM came to 12.6%.

Consider `O=C(NC1CC1)c1cc2c(nc1O)CC(c1cccs1)CC2=O` (centres undefined), for which the cytotoxicity at 10 µM stood at 86.1%. In the case of `CSC1=Nc2c(cnn2-c2ccccc2)C2=NCCCN12` it was 8.85%; in that of `Cn1nc(C(=O)NCc2cccnc2)c2c1CCS(=O)(=O)C2`, 6.09%.

Take `CCn1nc(C)c(CNC(=O)c2nnc3ccc(Cl)cc3n2)c1C`: the cytotoxicity at 10 µM turned out to be 8.1%. For `CCC(=O)N1CCCC(c2nc(N(C)C)ncc2-c2ccc(F)cc2)C1` (centres undefined), the cytotoxicity at 10 µM is 28.1%. In the case of `CSc1ccc(CN2C[C@@H]3CC[C@@](O)(c4ccc(C)cn4)[C@@H]3C2)cc1` it was -15.7%.

With `CC(C)C1=NOC2(CCN(Cc3c[nH]c4ccccc34)CC2)C1`, the cytotoxicity at 10 µM turned out to be 3.46%. Turning to `CC(C)CSCCN1CCCN(S(C)(=O)=O)CC1`, the cytotoxicity at 10 µM was -8.17%. In the case of `CC(C)N(CC(=O)Nc1ccc(Br)cc1Cl)Cc1cccnc1` it was 17.2%; in that of `Cc1c(Cl)cccc1NC(=O)CN(Cc1cccnc1)C(C)C`, 4.77%; in that of `CC(C)(C)NC(=O)CN1CCCNCC1`, -145%. In the case of `CN(CCN1CCN(c2ccccc2)CC1)C(=O)Nc1ccncc1` it was 11.5%. With `Cc1c(CS(C)(=O)=O)cccc1NCCCC1CCCC1` the figure was 17.5%; with `Cc1nc(CN2CCc3c(nc(C4CC4)n3C)C2)nc2ccccc12`, 7.36%; with `CN(CC(=O)Nc1nc2c(s1)CCCCCC2)C(=O)c1ccco1`, 37.9%. As for `Cc1c(CN2CCCC(C(=O)Nc3ccccc3)C2)cc(C#N)n1C` (centres undefined), the cytotoxicity at 10 µM is 6.75%. In the case of `Cc1nn(C)c(NC(=O)C2SCCc3ccccc32)c1C` (centres undefined) it was 45.8%; in that of `CCC(CNC(=O)c1c(C)nn(C)c1OC)Oc1ccccc1` (centres undefined), -4.89%. With `Cc1nc(CN2CCN(C(=O)CCc3cccc(Cl)c3)CC2)no1` the figure was 2.93%. With `CN(C)CCCNC(=O)c1cnc(Cc2ccc(F)cc2)s1` the figure was 3.47%; with `CN1CCN(c2cc(CNCc3cccc4c3OCO4)ccn2)CC1`, -5.31%; with `Cc1nc(C)n(CC2CCCN2CC(=O)N(C)Cc2ccc(C)o2)n1` (centres undefined), 8.52%. As for `CN(Cc1cccc(F)c1)C(=O)CN1CCCC(Cn2cncn2)C1` (centres undefined), the cytotoxicity at 10 µM was 4.64%. With `CN(Cc1ccccc1)C(=O)CSc1ccc2c(c1)OCCO2` the figure was -9.48%; with `CNC(=O)CNC(=O)Nc1cc(-c2ccccc2)ns1`, 22%; with `CC(C)(C)CC(=O)NC(C)(C(N)=O)c1cccc(Cl)c1` (centres undefined), 11.5%. In the case of `NC(=O)c1cccc(CCNCc2cnc(-c3cccs3)s2)c1` it was 2.49%; in that of `Cc1ccc2cc(C(=O)NCCN3CCS(=O)(=O)CC3)c(C)nc2c1`, 10.5%. In the case of `CCS(=O)(=O)c1ccc(CNc2c(Cl)cccc2C#N)cc1` it was -50.6%; in that of `Cc1cc(CN2CC[C@H]3C[C@H](c4nc(C5CC5)cs4)O[C@@H]3C2)no1`, -97.6%.

Regarding `Cc1nc(-c2ccccc2)nc2c1CCN(Cc1nccn1C)CC2`, the cytotoxicity at 10 µM is -118%.

As to `COc1cc(N2CC[C@H](O)[C@@H]2Cc2ccccc2)ncn1`, the cytotoxicity at 10 µM was -75%. For the compound `CC(C)Nc1ncnc2c1CCN(C(=O)N1CCOCC1)CC2`, the cytotoxicity at 10 µM is -74%. In the case of `Nc1cc(N2CCCC(CO)(Cc3ccccc3F)C2)nc(N)n1` (centres undefined) it was 12.8%; in that of `Cn1cnc2cc(C(=O)N3CCN(CCO)[C@@H]4CS(=O)(=O)C[C@@H]43)ccc21`, 2.74%; in that of `Cc1ccccc1N1CCCN(C(=O)CCCn2ccnc2C)CC1`, -3.3%. With `CS(=O)(=O)N1C[C@H]2CNC[C@@]2(C(=O)NCCCc2ccccc2)C1` the figure was 0.334%. In the case of `CCOCCC(=O)Nc1cc(C(N)=O)ccc1N1CCCC(C)C1` (centres undefined) it was -43%; in that of `O=c1cc(N2CCCC2)cnn1CC(F)F`, 6.93%.

`CC(C)c1cc(N2CCC(C(C)N3CCCC3)CC2)n2nccc2n1` (centres undefined): the cytotoxicity at 10 µM is -1.86%. With `Fc1ccccc1Cc1noc(CN2CCC(N3CCSCC3)CC2)n1` the figure was -6.47%. As for `Cc1n[nH]c(C)c1CCNC(=O)C1CCCN(CC(N)=O)C1` (centres undefined), the cytotoxicity at 10 µM is -0.653%. Turning to `Cc1cc(N(C)CCCn2cccn2)nc(N)n1`, the cytotoxicity at 10 µM was 0.423%. With `CCCc1cnc(C)nc1N1CCC(Cc2ccc(CO)cc2)C1` (centres undefined) the figure was -2.36%; with `Cc1nc2cc(OCc3nc(C(=O)NC(C)(CO)CO)co3)ccc2s1`, 47.6%; with `Cc1nc2c(c(N3CCCC(OCc4ccccn4)C3)n1)CCNCC2` (centres undefined), 0.383%. In the case of `O=C1CCCN1CCCC(=O)N1CCCCC1c1ccc(F)cc1` (centres undefined) it was -43.2%; in that of `Cc1cccc(C(C)C)c1NC(=O)CN(C)C(C)c1nccs1` (centres undefined), -129%.

For the compound `Fc1ccccc1CN1CCCC2(CCN(c3ncccn3)C2)C1` (centres undefined), the cytotoxicity at 10 µM is -104%.

Regarding `CC(C)C1CN(C(=O)c2cc(=O)[nH]c(=O)[nH]2)CCCN1CC1CC1` (centres undefined), the cytotoxicity at 10 µM is -2.42%.

For `CCCn1ncc(CN2CCCC(C(=O)c3ccc(Cl)cc3C)C2)c1C` (centres undefined), the cytotoxicity at 10 µM is -6.35%.

As to `COCCCN1C(=O)CC[C@H]2CN(Cc3cc4ccccc4o3)CC[C@H]21`, the cytotoxicity at 10 µM came out at 23.8%. `Cc1cc(C(F)(F)F)nc(N2CCN(Cc3nccn3C)CC2)n1`: the cytotoxicity at 10 µM is -4.28%.

Regarding `CNc1cc(C)nc(N2Cc3cnn(Cc4ccc(F)cc4)c3C2)n1`, the cytotoxicity at 10 µM was determined as 4.03%. With `O=C(Cc1cccs1)N1CCCC(CNS(=O)(=O)Cc2ccccc2)C1` (centres undefined) the figure was 5.78%.

In the case of `CCN1CCN(C(=O)c2ccc3c(c2)NC(=O)CN3)[C@H]2CS(=O)(=O)C[C@H]21`, the cytotoxicity at 10 µM was -52.9%. With `Cc1nonc1CN(C)c1nc(-c2ccco2)nc2c1CCN(C)CC2` the figure was -0.274%; with `CN(CC1CCN(c2ccccc2)C1)c1ccc(Cn2ccnc2)cn1` (centres undefined), -142%; with `Cc1nc(N)cc(N2CCCC(COc3cccc(F)c3)C2)n1` (centres undefined), -1.53%. On to `COCCN(Cc1ccccc1C)c1nc(C)nc2oc(C)nc12`, for which the cytotoxicity at 10 µM is -51.8%. `CC(=O)c1cnc(NCC2OCCc3ccccc32)nc1C` (centres undefined): the cytotoxicity at 10 µM was -48.9%. Regarding `Cc1nc(NCc2noc(C3CCCO3)n2)c2ccsc2n1` (centres undefined), the cytotoxicity at 10 µM turned out to be 49.9%. For the compound `COCCCC1(CO)CCCN(Cc2nccs2)C1` (centres undefined), the cytotoxicity at 10 µM is 2.43%. For `COc1ccc(Oc2ncccc2F)cc1CN1CCCC1`, the cytotoxicity at 10 µM was found to be 2.09%.

Take `Cn1ccc(C(=O)N2CCCC(Cc3cccc4ncccc34)C2)n1` (centres undefined): the cytotoxicity at 10 µM was 22.1%. In the case of `Cc1nc(C)n(CC2CCCN(c3ncnc4sccc34)C2)n1` (centres undefined) it was 36.2%; in that of `c1cc(OCc2ccc3c(c2)OCO3)ccc1CNC1CC1`, 4.7%; in that of `c1cc2nccc(CC3CCCN(Cc4c[nH]cn4)CC3)c2cn1` (centres undefined), -5.11%. For `Cc1ccc(N2CC[C@H]3CN(C(=O)c4ccn(C)n4)C[C@H]3C2)nn1`, the cytotoxicity at 10 µM is -102%. With `O=C1CC(c2ccncc2)C2(CCN(C(=O)c3cccs3)CC2)N1` (centres undefined) the figure was -71.1%; with `Cc1cnc(N2C[C@@H]3[C@@H](C2)OCC(=O)N3CCN(C)C)nc1`, -4.35%; with `COc1cc(N2C[C@H]3CCC[C@@H](CN4CCOCC4)[C@H]3C2)ncn1`, -71.5%. With `O=C(NCc1cccnc1)[C@@H]1CC[C@@H]2[C@@H](CCN2c2ncc(F)cn2)O1` the figure was -44.6%; with `c1ccc(-c2cc(CNCCCC3CCOC3)c3nnnn3c2)cc1` (centres undefined), -22.3%; with `NCc1ccc(OC(F)F)cc1OC(F)F`, -43%. For `Cc1n[nH]c2ncc(CNC3CCCN(c4ncccn4)C3)cc12` (centres undefined), the cytotoxicity at 10 µM is 23.6%. In the case of `Cc1cncc(C(=O)N2CCO[C@H]3[C@H](Oc4ccccn4)CC[C@@H]32)c1` it was -115%; in that of `Cn1cc(CN2CCOC3(CCCN(c4cccc(F)c4)C3)C2)cn1` (centres undefined), -77.1%; in that of `CC(C)NC(=O)N1Cc2nccn2CC(CN2CCCC2)C1` (centres undefined), -75.8%. On to `O=C(NCc1cccnc1)[C@@H]1C[C@H]2[C@H](CCN2c2ncccn2)O1`, for which the cytotoxicity at 10 µM was -66.6%.

With `O=C(NCc1cccnc1)[C@H]1CC[C@@H]2[C@@H](CCN2c2ncccn2)O1`, the cytotoxicity at 10 µM was -82.2%. With `O=C(c1ccoc1)N1CCC2(CC1)COC(COc1ccccn1)C2` (centres undefined) the figure was -123%. With `CS(=O)(=O)c1ccc(CN2C[C@@H]3CC[C@H]2CN(c2ncccn2)C3)cc1`, the cytotoxicity at 10 µM is 0.345%.
